According to publication PMC10432377 (Journal of Applied Glycoscience, 2023):

What was measured:
Type in all cases: biochemical, Lacticaseibacillus casei
Details in all cases: 80 mM sodium acetate pH 4.0, 37 °C
[1] = test system: LBCZ_0230; experiment: D-galactose release, L-arabinose/D-galactose assay kit
How it was run: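 Recombinant C-terminally His6-tagged enzyme was expressed in E. coli BL21(DE3) and Ni²⁺-affinity purified. Lacto-N-biose I or galacto-N-biose at 0.1-2 mM was reacted with enzyme at 37 °C for 10 min. Reactions were stopped at 80 °C for 3 min and D-galactose was quantified. Km came from Michaelis-Menten nonlinear regression, as mean ± SD of three independent experiments.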

[2] = test system: LBCZ_0230; experiment: p-nitrophenol release, A400
How it was run: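 Purified recombinant His6-tagged enzyme (E. coli BL21(DE3), Ni²⁺ column) was assayed on p-nitrophenyl β-D-galactopyranoside over 0.0125-0.5 mM. Incubation ran at 37 °C for 10 min and was quenched with 1 M Na₂CO₃. p-Nitrophenol was measured at A400. Km was obtained by nonlinear Michaelis-Menten fitting, as mean ± SD of three independent experiments.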

[3] = test system: LBCZ_0230; experiment: o-nitrophenol release, A400
How it was run: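 The enzyme was C-terminally His6-tagged, expressed in E. coli BL21(DE3) and purified on Ni²⁺ affinity. Protein was quantified by amino acid analysis. o-Nitrophenyl β-D-galactopyranoside at 0.05-1 mM was incubated with enzyme at 37 °C for 10 min and stopped with 1 M Na₂CO₃. Released o-nitrophenol was read at A400. Km was fitted by nonlinear Michaelis-Menten regression from three independent experiments (mean ± SD).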

| SMILES | Km [1] | further results |
| --- | --- | --- |
| CC(=O)N[C@H]1C(O)O[C@H](CO)[C@@H](O)[C@@H]1O[C@@H]1O[C@H](CO)[C@H](O)[C@H](O)[C@H]1O (stereo partly shown) [LNB] | 238 ± 5 µM |  |
| O=[N+]([O-])c1ccc(O[C@@H]2O[C@H](CO)[C@H](O)[C@H](O)[C@H]2O)cc1 [pNPGal] |  | Km [2]: 20.9 ± 1.3 µM |
| CC(=O)N[C@H]1C(O)O[C@H](CO)[C@H](O)[C@@H]1O[C@@H]1O[C@H](CO)[C@H](O)[C@H](O)[C@H]1O (stereo partly shown) [GNB] | 707 ± 18 µM |  |
| O=[N+]([O-])c1ccccc1O[C@@H]1O[C@H](CO)[C@H](O)[C@H](O)[C@H]1O [oNPGal] |  | Km [3]: 50.1 ± 2.3 µM |
